ChEMBL document CHEMBL1134320, “Structure of protein tyrosine phosphatase 1B in complex with inhibitors bearing two phosphotyrosine mimetics” (J Med Chem, 2001)

Columns and labels:
[1] = target: T1, Receptor-type tyrosine-protein phosphatase C (Homo sapiens, UniProt P08575); test: Inhibitory activity against Protein tyrosine phosphatase CD45.
T1 sequence (P08575 whole entry): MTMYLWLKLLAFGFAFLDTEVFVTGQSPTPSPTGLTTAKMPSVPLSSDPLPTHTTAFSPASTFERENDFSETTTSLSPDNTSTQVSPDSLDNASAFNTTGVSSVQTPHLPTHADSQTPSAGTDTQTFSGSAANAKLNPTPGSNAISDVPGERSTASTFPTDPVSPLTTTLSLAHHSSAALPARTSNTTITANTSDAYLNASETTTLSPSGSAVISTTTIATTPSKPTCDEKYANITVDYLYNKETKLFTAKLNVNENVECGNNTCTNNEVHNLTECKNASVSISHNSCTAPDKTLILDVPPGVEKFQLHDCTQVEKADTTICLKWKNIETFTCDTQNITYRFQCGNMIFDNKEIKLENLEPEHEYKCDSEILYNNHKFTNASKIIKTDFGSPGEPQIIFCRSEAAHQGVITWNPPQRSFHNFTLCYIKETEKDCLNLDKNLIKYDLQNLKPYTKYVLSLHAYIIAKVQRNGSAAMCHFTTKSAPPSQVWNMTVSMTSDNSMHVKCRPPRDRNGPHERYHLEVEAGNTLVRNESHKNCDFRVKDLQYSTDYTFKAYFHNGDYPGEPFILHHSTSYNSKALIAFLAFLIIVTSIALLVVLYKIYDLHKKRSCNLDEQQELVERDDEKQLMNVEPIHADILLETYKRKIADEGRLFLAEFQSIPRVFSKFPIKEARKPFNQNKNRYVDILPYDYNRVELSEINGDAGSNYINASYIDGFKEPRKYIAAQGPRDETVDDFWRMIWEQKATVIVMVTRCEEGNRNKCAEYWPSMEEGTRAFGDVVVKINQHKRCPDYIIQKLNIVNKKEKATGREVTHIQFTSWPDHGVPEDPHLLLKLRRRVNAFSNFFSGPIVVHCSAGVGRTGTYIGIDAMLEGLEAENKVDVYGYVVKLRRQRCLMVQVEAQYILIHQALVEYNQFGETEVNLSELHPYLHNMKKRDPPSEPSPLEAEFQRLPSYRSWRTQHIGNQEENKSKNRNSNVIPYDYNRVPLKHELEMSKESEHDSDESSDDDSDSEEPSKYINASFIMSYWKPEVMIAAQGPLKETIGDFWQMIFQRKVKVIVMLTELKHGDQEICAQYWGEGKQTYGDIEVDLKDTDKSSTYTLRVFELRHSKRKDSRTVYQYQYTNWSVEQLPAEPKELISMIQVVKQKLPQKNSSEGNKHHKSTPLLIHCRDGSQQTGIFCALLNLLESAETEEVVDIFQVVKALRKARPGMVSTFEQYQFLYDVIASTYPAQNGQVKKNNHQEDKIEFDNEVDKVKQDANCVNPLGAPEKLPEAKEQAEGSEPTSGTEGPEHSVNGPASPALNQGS
Method in brief: (§1)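 Phosphatase activity was read with 3,6-fluorescein diphosphate (FDP) as substrate, at roughly the KM concentration for each enzyme. IC50 came from 10 inhibitor concentrations fitted to a four-parameter equation, with errors under 10%. Constructs: flag-PTP1B (1–320); flag-CD45 intracellular domain; GST-PTPβ, GST-SHP1 and GST-SHP2; human recombinant TCPTP from E. coli; flag-CDC25a from baculovirus-infected Sf9 cells.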

[2] = target: T2, Tyrosine-protein phosphatase non-receptor type 1 (Homo sapiens, UniProt P18031); test: Inhibitory activity against Protein tyrosine phosphatase 1B (PTP1B).
T2 sequence (P18031 whole entry): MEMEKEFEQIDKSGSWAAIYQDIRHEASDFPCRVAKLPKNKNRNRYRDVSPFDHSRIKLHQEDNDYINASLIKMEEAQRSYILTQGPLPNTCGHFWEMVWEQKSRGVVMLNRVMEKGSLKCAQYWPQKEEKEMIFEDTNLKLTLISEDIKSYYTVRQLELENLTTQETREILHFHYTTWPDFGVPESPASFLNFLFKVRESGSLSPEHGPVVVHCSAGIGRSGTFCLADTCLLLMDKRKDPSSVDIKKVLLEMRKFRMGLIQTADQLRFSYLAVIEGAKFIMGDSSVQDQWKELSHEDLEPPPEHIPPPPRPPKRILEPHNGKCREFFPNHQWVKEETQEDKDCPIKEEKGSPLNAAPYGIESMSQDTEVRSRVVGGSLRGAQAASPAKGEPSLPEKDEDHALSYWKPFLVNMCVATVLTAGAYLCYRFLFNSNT
Method in brief: as §1, with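 “enzyme.” for “enzyme. IC50 came from 10 inhibitor concentrations fitted to a four-parameter equation, with errors under 10%.”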

[3] = target: T2, Tyrosine-protein phosphatase non-receptor type 1; test: Binding affinity towards the site of PTP1B enzyme
[4] = target: Receptor-type tyrosine-protein phosphatase beta (Homo sapiens, UniProt P23467); test: Inhibitory activity against Protein tyrosine phosphatase PTPbeta.; method in brief: as §1
Sequence of Receptor-type tyrosine-protein phosphatase beta (P23467 whole entry): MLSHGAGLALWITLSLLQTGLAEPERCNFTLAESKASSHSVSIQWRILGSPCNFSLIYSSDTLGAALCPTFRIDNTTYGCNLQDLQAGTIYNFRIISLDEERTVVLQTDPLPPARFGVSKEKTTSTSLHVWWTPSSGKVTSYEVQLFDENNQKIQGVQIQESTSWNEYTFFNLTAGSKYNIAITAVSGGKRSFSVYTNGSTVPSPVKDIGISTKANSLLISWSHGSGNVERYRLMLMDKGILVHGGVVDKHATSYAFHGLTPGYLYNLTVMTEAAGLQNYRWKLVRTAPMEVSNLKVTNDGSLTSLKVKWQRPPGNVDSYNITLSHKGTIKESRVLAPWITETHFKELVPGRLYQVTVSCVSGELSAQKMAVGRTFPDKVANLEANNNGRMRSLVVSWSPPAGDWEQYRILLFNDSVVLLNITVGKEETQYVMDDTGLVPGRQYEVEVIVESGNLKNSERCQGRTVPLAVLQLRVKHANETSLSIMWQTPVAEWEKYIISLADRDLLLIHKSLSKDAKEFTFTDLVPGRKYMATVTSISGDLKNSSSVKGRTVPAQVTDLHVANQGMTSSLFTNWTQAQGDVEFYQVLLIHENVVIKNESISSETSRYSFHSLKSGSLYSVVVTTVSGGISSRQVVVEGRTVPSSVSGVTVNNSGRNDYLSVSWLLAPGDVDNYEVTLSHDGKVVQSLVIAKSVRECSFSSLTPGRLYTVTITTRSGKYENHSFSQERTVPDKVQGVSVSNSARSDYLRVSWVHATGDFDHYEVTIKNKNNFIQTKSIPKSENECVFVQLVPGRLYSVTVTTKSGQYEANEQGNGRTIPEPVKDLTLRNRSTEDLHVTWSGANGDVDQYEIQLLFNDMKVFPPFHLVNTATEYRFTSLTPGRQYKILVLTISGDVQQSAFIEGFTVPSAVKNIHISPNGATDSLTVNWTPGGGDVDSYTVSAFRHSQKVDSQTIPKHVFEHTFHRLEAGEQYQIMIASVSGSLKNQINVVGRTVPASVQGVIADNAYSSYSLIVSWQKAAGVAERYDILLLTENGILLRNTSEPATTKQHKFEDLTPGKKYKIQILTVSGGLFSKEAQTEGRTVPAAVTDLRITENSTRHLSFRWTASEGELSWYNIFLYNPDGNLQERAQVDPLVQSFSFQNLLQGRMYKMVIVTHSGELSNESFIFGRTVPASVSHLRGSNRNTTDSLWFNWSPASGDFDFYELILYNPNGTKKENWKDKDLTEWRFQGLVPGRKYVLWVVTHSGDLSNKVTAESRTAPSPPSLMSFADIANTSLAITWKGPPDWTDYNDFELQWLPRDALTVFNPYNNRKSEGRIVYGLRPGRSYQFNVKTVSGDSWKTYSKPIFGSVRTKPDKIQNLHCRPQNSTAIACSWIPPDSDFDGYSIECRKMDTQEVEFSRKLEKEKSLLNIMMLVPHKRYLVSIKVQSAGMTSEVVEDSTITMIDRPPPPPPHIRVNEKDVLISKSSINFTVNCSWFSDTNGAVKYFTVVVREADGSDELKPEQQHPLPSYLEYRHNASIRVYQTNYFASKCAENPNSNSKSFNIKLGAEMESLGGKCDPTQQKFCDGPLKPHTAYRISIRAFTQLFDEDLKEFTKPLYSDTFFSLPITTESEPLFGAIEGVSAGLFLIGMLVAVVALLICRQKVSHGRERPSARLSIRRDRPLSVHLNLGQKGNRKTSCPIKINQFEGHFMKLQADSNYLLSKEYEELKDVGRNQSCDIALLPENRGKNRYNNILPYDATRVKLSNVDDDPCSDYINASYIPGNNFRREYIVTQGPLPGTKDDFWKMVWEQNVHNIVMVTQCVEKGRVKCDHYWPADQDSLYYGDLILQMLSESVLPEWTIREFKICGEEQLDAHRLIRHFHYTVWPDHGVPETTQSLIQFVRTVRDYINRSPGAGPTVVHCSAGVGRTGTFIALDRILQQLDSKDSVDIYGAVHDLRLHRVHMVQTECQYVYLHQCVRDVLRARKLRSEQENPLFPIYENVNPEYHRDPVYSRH

[5] = target: Tyrosine-protein phosphatase non-receptor type 6 (Homo sapiens, UniProt P29350); test: Inhibitory activity against Protein tyrosine phosphatase SHP-1.; method in brief: as §1
Sequence of Tyrosine-protein phosphatase non-receptor type 6 (P29350 whole entry): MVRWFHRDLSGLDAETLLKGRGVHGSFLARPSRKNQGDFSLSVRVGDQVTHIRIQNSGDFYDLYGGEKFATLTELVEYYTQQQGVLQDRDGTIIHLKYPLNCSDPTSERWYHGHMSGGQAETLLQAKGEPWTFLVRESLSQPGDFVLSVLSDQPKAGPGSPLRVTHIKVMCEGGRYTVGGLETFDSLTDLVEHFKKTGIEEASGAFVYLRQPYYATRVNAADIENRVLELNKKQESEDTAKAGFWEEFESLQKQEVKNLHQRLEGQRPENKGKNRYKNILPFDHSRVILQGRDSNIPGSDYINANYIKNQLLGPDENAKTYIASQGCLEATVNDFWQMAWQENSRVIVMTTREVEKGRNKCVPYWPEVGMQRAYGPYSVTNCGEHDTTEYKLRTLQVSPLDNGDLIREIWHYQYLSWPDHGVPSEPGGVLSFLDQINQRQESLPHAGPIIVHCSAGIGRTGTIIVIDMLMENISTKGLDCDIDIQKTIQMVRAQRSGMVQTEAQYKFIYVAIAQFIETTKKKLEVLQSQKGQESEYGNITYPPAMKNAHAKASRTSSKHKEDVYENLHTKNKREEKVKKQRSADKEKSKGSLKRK

[6] = target: T3, Tyrosine-protein phosphatase non-receptor type 11 (Homo sapiens, UniProt Q06124); test: Inhibitory activity against Protein tyrosine phosphatase SHP-2.; method in brief: as §1
T3 sequence (Q06124 whole entry): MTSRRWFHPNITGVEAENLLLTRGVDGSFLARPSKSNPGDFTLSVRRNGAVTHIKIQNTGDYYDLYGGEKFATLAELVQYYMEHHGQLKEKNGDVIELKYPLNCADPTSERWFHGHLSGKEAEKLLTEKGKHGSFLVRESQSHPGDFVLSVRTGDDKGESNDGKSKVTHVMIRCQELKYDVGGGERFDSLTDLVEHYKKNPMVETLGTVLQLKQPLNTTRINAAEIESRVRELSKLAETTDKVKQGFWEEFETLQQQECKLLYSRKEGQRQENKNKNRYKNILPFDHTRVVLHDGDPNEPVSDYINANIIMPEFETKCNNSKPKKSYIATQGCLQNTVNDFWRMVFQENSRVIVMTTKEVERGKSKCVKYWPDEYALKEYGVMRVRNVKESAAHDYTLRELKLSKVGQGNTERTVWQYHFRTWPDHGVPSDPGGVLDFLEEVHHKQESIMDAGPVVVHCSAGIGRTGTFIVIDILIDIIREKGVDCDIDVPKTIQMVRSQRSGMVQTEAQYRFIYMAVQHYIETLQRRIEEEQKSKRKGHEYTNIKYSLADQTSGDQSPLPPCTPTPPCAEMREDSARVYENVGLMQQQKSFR

[7] = target: T4, Tyrosine-protein phosphatase non-receptor type 2 (Homo sapiens, UniProt P17706); test: Inhibitory activity against Protein tyrosine phosphatase TCPTP.; method in brief: as §1
T4 sequence (P17706 whole entry): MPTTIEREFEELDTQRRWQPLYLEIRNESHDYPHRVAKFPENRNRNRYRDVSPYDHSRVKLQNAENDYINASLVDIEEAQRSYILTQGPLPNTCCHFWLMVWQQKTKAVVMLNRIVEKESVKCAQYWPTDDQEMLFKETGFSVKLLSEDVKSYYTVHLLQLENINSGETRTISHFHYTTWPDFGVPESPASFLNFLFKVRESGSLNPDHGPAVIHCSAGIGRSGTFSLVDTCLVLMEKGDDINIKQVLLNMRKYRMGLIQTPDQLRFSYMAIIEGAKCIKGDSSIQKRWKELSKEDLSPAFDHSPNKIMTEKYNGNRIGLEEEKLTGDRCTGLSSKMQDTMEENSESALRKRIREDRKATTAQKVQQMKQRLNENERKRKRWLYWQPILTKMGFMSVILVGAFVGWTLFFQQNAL

[8] = target: T5, Tyrosine-protein phosphatase non-receptor type 4 (Homo sapiens, UniProt P29074); test: Inhibitory activity against Protein tyrosine phosphatase PTPmeg-1.
T5 sequence (P29074 whole entry): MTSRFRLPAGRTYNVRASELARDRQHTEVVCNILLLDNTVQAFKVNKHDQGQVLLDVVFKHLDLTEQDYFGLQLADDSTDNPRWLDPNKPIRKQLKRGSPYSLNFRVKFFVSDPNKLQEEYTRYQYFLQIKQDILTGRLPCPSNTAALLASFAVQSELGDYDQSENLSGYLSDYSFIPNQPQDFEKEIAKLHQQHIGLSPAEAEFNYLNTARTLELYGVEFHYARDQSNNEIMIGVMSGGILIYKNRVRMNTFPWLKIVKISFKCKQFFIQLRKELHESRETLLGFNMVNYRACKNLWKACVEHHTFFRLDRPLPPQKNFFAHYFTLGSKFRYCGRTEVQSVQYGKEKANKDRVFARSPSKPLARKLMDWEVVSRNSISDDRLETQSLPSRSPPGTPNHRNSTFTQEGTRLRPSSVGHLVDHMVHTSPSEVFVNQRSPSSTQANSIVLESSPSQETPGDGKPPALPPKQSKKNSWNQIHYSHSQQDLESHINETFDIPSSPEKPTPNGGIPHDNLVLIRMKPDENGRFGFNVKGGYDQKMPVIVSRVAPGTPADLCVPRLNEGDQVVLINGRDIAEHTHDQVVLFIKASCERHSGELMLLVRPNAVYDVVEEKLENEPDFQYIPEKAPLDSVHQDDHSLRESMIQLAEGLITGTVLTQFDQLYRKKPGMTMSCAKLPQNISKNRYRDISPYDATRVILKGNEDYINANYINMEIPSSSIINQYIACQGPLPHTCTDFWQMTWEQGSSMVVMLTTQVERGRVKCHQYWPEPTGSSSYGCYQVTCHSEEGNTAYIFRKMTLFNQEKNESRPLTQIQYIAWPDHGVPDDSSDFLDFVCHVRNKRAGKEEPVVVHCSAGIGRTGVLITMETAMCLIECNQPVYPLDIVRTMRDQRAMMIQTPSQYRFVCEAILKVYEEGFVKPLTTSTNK

[9] = target: T6, M-phase inducer phosphatase 1 (Homo sapiens, UniProt P30304); test: Inhibitory activity against Protein tyrosine phosphatase cell division cycle 25A; method in brief: as §1
T6 sequence (P30304 whole entry): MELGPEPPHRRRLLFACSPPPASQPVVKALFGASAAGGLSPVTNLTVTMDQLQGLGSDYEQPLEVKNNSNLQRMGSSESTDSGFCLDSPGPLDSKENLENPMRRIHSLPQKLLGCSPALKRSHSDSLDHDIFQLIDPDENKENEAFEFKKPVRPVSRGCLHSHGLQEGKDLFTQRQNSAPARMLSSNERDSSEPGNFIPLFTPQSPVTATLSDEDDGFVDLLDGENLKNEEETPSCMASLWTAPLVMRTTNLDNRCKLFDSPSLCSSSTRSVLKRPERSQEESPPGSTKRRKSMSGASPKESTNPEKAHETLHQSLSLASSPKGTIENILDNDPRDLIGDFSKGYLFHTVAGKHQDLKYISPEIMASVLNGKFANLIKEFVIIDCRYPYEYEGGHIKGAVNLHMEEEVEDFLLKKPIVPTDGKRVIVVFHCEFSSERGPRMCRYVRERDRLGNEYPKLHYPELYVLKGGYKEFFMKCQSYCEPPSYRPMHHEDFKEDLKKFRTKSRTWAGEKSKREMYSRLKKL

[10] = target: T2, Tyrosine-protein phosphatase non-receptor type 1; test: Binding affinity towards the binding site in PTP1B enzyme

Row | IC50 [1] | IC50 [2] | Ki [3] | IC50 [4] | IC50 [5] | IC50 [6] | IC50 [7] | IC50 [8] | IC50 [9] | Ki [10] | Compound
1 | 198 µM | 4.4 µM | 1.5 µM | 342 µM | 31 µM | 91 µM | 6.4 µM | – | – | – | O=P(O)(O)C(F)(F)c1ccc(CCCCc2ccc(C(F)(F)P(=O)(O)O)cc2)cc1
2 | 14 µM | 4.2 µM | – | 15 µM | 6.3 µM | 16 µM | 4.6 µM | 146 µM | 30 µM | – | O=P(O)(O)C(F)(F)c1ccc(COc2ccc(OCc3ccc(C(F)(F)P(=O)(O)O)cc3)cc2)cc1
3 | 108 µM | 5.3 µM | – | 77 µM | 16 µM | 32 µM | 7.9 µM | – | 163 µM | – | O=P(O)(O)C(F)(F)c1ccc(COc2cccc(OCc3ccc(C(F)(F)P(=O)(O)O)cc3)c2)cc1
4 | 42 µM | 1.7 µM | – | 77 µM | 15 µM | 60 µM | 3.2 µM | – | 163 µM | – | O=P(O)(O)C(F)(F)c1ccc(COc2ccccc2OCc2ccc(C(F)(F)P(=O)(O)O)cc2)cc1
5 | 236 µM | 3.9 µM | – | 300 µM | 61 µM | 152 µM | 6.1 µM | – | – | – | O=P(O)(O)C(F)(F)c1ccc(COCCOCc2ccc(C(F)(F)P(=O)(O)O)cc2)cc1
6 | – | – | – | – | – | – | – | – | – | 0.93 µM | O=C(CCc1ccc(C(F)(F)P(=O)(O)O)cc1)Nc1cc(NC(=O)CCc2ccc(C(F)(F)P(=O)(O)O)cc2)cc(C(=O)NCc2ccc(C(=O)O)cc2)c1
